Bounds are passed on as bounds.

Data on 45 compounds can be found in ChEMBL document CHEMBL1255568, “Amino derivatives of indole as potent inhibitors of isoprenylcysteine carboxyl methyltransferase” (J Med Chem, 2010).

Assay [1] has as its target Protein-S-isoprenylcysteine O-methyltransferase (Homo sapiens, UniProt O60725). Put plainly: Inhibition of recombinant ICMT expressed in Sf9 cells using [3H] AdoMet after 20 mins by scintillation counting. Summed up: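 Sf9 membranes carrying recombinant Icmt (1.0 μg protein) in 100 mM Hepes pH 7.4, 5 mM MgCl2, 100 μM EDTA. Preincubated with compound (final DMSO 2% v/v) for 20 min at 37 °C. Reaction started with final 1 μM biotin-farnesyl-L-cysteine and 0.5 μM [3H]AdoMet, run 20 min at 37 °C, then stopped with Tween 20. Product captured overnight at 4 °C on streptavidin beads, washed, and counted by scintillation. Mean ± SD of 3 or more determinations.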

Assay [2] deals with MDA-MB-231. Put plainly: Antiproliferative activity against human MDA-MB-231 cells after 72 hrs by colorimetric tetrazolium assay. Conditions: MDA-MB-231, 72 h. Format: functional, cell-based. The procedure, abridged:
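MDA-MB-231 cells grown in DMEM with 10% FBS and penicillin/streptomycin at 37 °C, 5% CO2, used within passages 10-25. Seeded at 2400 cells/well in DMEM with 5% FBS for 24 h, then exposed to compound (final DMSO 0.5% v/v) for 72 h. MTS-type tetrazolium reagent added for 2 h at 37 °C, absorbance read at 490 nm, blank subtracted. Triplicate wells. IC50 from sigmoidal viability curve, mean of at least two determinations.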

Sequence of Protein-S-isoprenylcysteine O-methyltransferase (O60725 whole entry): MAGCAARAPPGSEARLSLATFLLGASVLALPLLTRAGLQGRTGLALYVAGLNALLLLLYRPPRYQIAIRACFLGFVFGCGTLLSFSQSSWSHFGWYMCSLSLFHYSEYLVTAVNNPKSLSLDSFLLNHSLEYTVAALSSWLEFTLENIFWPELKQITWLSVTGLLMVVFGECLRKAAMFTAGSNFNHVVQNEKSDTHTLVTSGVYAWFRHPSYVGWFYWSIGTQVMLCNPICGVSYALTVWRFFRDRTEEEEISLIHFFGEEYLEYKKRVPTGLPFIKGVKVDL

Turning to `CC(C)=CCC/C(C)=C/Cn1cc(CC(N)=O)c2cc(-c3cccc(C)c3)ccc21`, the results for the IC50 in assay [1] and in assay [2] were 1 µM and 10.6 µM, respectively.
Consider `CCCCCCCCn1cc(CN)c2cc(-c3cccc(C)c3)ccc21`, for which the IC50 turned out to be 0.7 µM in assay [1] and 2.9 µM in assay [2].
For the compound `CCCCCCCCn1cc(CN2CCCCC2)c2cc(-c3cccc(C)c3)ccc21`, the 50% inhibitory concentration (IC50) in assay [1] turned out to be 0.7 µM; in assay [2] it was 4.9 µM.
Regarding `CCN(CC)Cc1cn(CC=C(C)C)c2ccccc12`, the IC50 in assay [1] amounted to 67 µM; in assay [2] it was 74 µM.
Regarding `CCCCCCCCn1cc(CNC(C)=O)c2cc(-c3cccc(C)c3)ccc21`, the IC50 was 1.8 µM in assay [1] and 30 µM in assay [2].
The corresponding values for `Cc1cccc(-c2ccc3c(c2)c(CC(N)=O)cn3Cc2cccc(C(F)(F)F)c2)c1` are 2.5 µM and 17.2 µM.
As to `CCCCCCCCn1cc(CC(N)=O)c2cc(-c3cccc(OCC)c3)ccc21`, the IC50 in assay [1] was 1.3 µM; in assay [2] it was 18.7 µM.
As to `CCCCCCCCn1cc(CN(CC)CC)c2cc(F)ccc21`, the values for the IC50 in assay [1] and in assay [2] were 4.1 µM and 7.2 µM, respectively.
With `CCCCCCCCn1cc(CNS(C)(=O)=O)c2cc(-c3cccc(C)c3)ccc21`, the figures for the IC50 in assay [1] and in assay [2] were 1.2 µM and 17.5 µM, respectively.
As for `CCCCCCCCn1cc(CCC(N)=O)c2cc(-c3cccc(C)c3)ccc21`, in assay [2], the midpoint of inhibition, the IC50, lay at 20.7 µM.
As for `CCCCCCCCn1cc(CC(=O)OCC)c2cc(-c3cccc(C)c3)ccc21`, the IC50 in assay [1] and in assay [2] was > 100 µM throughout.
Turning to `CCCCCCCCn1cc(CC(N)=O)c2cc(-c3cccc(OC)c3)ccc21`, the IC50 was 1.9 µM in assay [1] and 22.4 µM in assay [2].
With `CCCCCCCCn1cc(CN(CC)CC)c2cc(-c3ccc(C)cc3)ccc21`, the IC50 in assay [1] worked out at 0.6 µM; in assay [2], 3.4 µM.
Take `CC(C)=CCn1cc(CC(N)=O)c2cc(-c3cccc(C)c3)ccc21`: the IC50 amounted to 7.7 µM in assay [1] and 28.5 µM in assay [2].
Take `CCCCCCCCn1cc(CC(=O)N2CCN(C)CC2)c2cc(-c3cccc(C)c3)ccc21`: in assay [2], the IC50 was found to be 19.7 µM.
Consider `CCCCCCCCn1cc(CC(=O)N(C)C)c2cc(-c3cccc(C)c3)ccc21`, for which the values for the IC50 in assay [1] and in assay [2] were 1.5 µM and 31 µM, respectively.
Turning to `CCCCCCCCn1cc(C(N)=O)c2cc(-c3cccc(C)c3)ccc21`, the IC50 in assay [2] is > 100 µM.
With `CCCCCCCCn1cc(CN(CC)CC)c2cc(-c3ccccc3C)ccc21`, the IC50 in assay [1] worked out at 0.6 µM; in assay [2], 5.5 µM.
`CCCCCCCCn1cc(CN(C)C)c2cc(-c3cccc(C)c3)ccc21`: the IC50 in assay [1] is 1.3 µM; in assay [2], 6.8 µM.
Regarding `CCCCCCCCn1ccc2cc(-c3cccc(C)c3)ccc21`, the half-inhibitory concentration (IC50) in assay [1] and in assay [2] was > 100 µM each time.
On to `CCN(CC)Cc1cn(CC=C(C)C)c2ccc(-c3cccc(C)c3)cc12`, for which the IC50 was found to be 2.4 µM in assay [1] and 3.8 µM in assay [2].
For `CC(C)=CCn1cc(CN2CCOCC2)c2cc(-c3cccc(C)c3)ccc21`, half-maximal inhibition in assay [2] (IC50) required 34 µM.
Consider `Cc1cccc(-c2ccc3[nH]cc(CC(N)=O)c3c2)c1`, for which the IC50 in assay [1] was 33 µM; in assay [2] it was > 100 µM.
The corresponding values for `CCCCCCCCn1cc(CC(N)=O)c2ccccc21` are 6.5 µM and 50 µM.
`CCCCCCCCn1cc(CC(=O)OC)c2cc(-c3cccc(C)c3)ccc21`: the IC50 is 76 µM in assay [1] and > 100 µM in assay [2].
In the case of `CC(C)=CCn1cc(CC(N)=O)c2cc(F)ccc21`, the IC50 in assay [2] was > 100 µM.
In the case of `CCCCCCCCn1cc(CN(C)C(C)C)c2cc(-c3cccc(C)c3)ccc21`, the IC50 worked out at 0.9 µM in assay [1] and 5.3 µM in assay [2].
Consider `CC(C)=CCn1cc(CN2CCCCC2)c2cc(-c3cccc(C)c3)ccc21`, for which the IC50 worked out at 2.1 µM in assay [1] and 3.9 µM in assay [2].
`CCCCCCCCn1cc(CN(C(C)C)C(C)C)c2cc(-c3cccc(C)c3)ccc21`: the IC50 in assay [1] was 1.7 µM; in assay [2] it was 20.1 µM.
Take `CCCCCCCCn1cc(CC(N)=O)c2cc(-c3ccc(C)cc3)ccc21`: in assay [1], the IC50 came to 1 µM.
Consider `CCCCCCCCn1cc(CN(CCC)CCC)c2cc(-c3cccc(C)c3)ccc21`, for which the IC50 in assay [1] came to 0.8 µM; in assay [2], 13 µM.
The corresponding values for `CCCCCCCCn1cc(CN2CCCC2)c2cc(-c3cccc(C)c3)ccc21` are 0.5 µM and 5.1 µM.
As for `CCCCCCCCn1cc(CC(=O)N(CC)CC)c2cc(-c3cccc(OCC)c3)ccc21`, the values for the IC50 in assay [1] and in assay [2] were 1 µM and 26.8 µM, respectively.
On to `CC(C)=CCn1ccc2cc(-c3cccc(C)c3)ccc21`, for which the IC50 in assay [2] is > 100 µM.
For the compound `CCCCCCCCn1cc(CC(=O)N(CC)CC)c2cc(-c3cccc(C)c3)ccc21`, the results for the IC50 in assay [1] and in assay [2] were 1.4 µM and 27 µM, respectively.
On to `CCCCCCCCn1cc(CC(N)=O)c2cc(F)ccc21`, for which, in assay [2], inhibition was half-maximal at 70 µM (IC50).
For `CCN(CC)Cc1cn(CC=C(C)C)c2ccc(F)cc12`, the IC50 stood at 35 µM in assay [1] and 32 µM in assay [2].
Take `CCCCCCCCn1cc(CN2CCN(C)CC2)c2cc(-c3cccc(C)c3)ccc21`: the IC50 in assay [1] turned out to be 0.9 µM; in assay [2], 6.1 µM.
For `CCCCCCCCn1cc(CC(=O)N2CCCCC2)c2cc(-c3cccc(C)c3)ccc21`, the values for the IC50 in assay [1] and in assay [2] were 1.8 µM and 28.9 µM, respectively.
Consider `CCCCCCCCn1cc(CC(N)=O)c2cc(-c3ccccc3C)ccc21`, for which the figures for the IC50 in assay [1] and in assay [2] were 1 µM and 21.2 µM, respectively.
`CCCCCCCCn1cc(CC(=O)N2CCCC2)c2cc(-c3cccc(C)c3)ccc21`: the values for the IC50 in assay [1] and in assay [2] were 1.2 µM and 15.6 µM, respectively.
The corresponding values for `CCCCCCCCn1cc(CC(=O)N(CC)CC)c2cc(-c3cccc(OC)c3)ccc21` are 0.8 µM and 52 µM.
Consider `CCCCCCCCn1cc(CN(CC)CC)c2cc(-c3cccc(C)c3)ccc21`, for which the IC50 in assay [1] was determined as 0.7 µM; in assay [2] it was 3.6 µM.
Consider `CCCCCCCCn1cc(CN2CCOCC2)c2cc(-c3cccc(C)c3)ccc21`, for which the IC50 in assay [1] was found to be 2.7 µM; in assay [2], 24.5 µM.
Take `CCCCCCCCn1cc(CC(N)=O)c2cc(-c3ccccc3)ccc21`: the IC50 was found to be 1.8 µM in assay [1] and 26 µM in assay [2].
